pIC50: −log10 of the molar value. Activity calls are given as the source filed them. No cut-off for these calls is given here.
Experiments:
T47D [1] = test: Induction of apoptosis in human T47D cells assessed as decrease in Bcl2 expression at 40 nM incubated for 48 hrs by Western blot analysis; format: functional, cell-based
Procedure, shortened: (§1)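 Cancer cells were exposed to graded concentrations for 48 h, washed three times in PBS and lysed in RIPA buffer. Immunoblots were probed with anti-Rb, anti-phospho-Rb, anti-Ki67 and anti-Bcl-2, each at 1:1000. β-actin served as loading control.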

SiHa = test: Induction of apoptosis in human SiHa cells at 40 nM incubated for 48 hrs by annexin V FITC and propidium iodide staining based flow cytometry; format: functional, cell-based
Procedure, shortened: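 Annexin V-FITC/PI double staining with flow-cytometric readout. MDA-MB-231, T-47D, SiHa and HeLa cells were treated with graded concentrations for 48 h. MDA-MB-231 and T-47D were grown in DMEM and SiHa in 1640 medium, each with 10% FBS and 1% penicillin/streptomycin at 37°C under 5% CO2. Early- and late-stage apoptotic fractions were scored.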

[2] = test system: Mast/stem cell growth factor receptor Kit (Homo sapiens), P10721 [V560G]; test: Inhibition of recombinant human cKIT V560G mutant (544 to end residues) at 1 uM using GGMEDIYFEFMGG as substrate incubated for 40 mins in presence of [gamma-33P]-ATP by scintillation counting method relative to control
Procedure, shortened: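 Tested at a single 1 uM in an outsourced commercial kinase-profiling panel, read as percent inhibition. Each value is the mean of two independent experiments.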

[3] = target: CDK4/Cyclin D3 (Homo sapiens) (UniProt P11802+P30281); test: Inhibition of recombinant human full length CDK4/cyclinD3 at 1 uM using Rb fragment as substrate incubated for 40 mins in presence of [gamma-33P]-ATP by scintillation counting method relative to control; format: protein-complex assay
[4] = target: Cyclin-dependent kinase 1/cyclin B1 (Homo sapiens, UniProt P06493); test: Inhibition of recombinant human full length CDK1/CyclinB using histone H1 as substrate incubated for 40 mins in presence of [gamma-33P]-ATP by scintillation counting method; format: protein-complex assay
Cyclin-dependent kinase 1/cyclin B1, sequence (P06493 whole entry): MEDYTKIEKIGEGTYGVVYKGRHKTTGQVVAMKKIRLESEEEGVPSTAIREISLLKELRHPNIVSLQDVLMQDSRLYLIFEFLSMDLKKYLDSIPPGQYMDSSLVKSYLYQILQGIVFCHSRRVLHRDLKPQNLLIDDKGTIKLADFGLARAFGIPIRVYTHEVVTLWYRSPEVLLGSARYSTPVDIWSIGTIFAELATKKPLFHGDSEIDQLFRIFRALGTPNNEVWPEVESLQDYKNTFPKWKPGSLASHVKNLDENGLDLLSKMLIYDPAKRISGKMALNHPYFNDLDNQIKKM
Cyclin-dependent kinase 1/cyclin B1, sequence (P14635 whole entry, further chain): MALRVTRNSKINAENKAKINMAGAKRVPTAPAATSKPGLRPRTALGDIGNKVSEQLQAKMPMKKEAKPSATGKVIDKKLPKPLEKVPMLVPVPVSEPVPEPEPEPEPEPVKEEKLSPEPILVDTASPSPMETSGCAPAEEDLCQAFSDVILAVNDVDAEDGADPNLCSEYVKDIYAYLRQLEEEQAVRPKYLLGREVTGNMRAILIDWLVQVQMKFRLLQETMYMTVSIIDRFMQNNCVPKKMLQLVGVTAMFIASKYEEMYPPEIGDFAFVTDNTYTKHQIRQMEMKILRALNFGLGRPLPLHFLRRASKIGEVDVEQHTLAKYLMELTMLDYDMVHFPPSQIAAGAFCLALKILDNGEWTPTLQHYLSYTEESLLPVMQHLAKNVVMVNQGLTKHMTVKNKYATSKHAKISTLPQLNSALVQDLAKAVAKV

T47D [5] = test: Induction of apoptosis in human T47D cells assessed as decrease in Rb phosphorylation incubated for 48 hrs by Western blot analysis; format: functional, cell-based; procedure, shortened: as §1
[6] = target: Serine/threonine-protein kinase Sgk3 (Homo sapiens) (UniProt Q96BR1); test: Inhibition of recombinant human SGK3 (119 to end residues) at 1 uM using GRPRTSSFAEGKK as substrate incubated for 40 mins in presence of [gamma-33P]-ATP by scintillation counting method relative to control
[7] = target: Serine/threonine-protein kinase WNK2 (Homo sapiens) (UniProt Q9Y3S1); test: Inhibition of recombinant human WNK2 (166 to 489 residues) at 1 uM using myelin basic protein as substrate incubated for 40 mins in presence of [gamma-33P]-ATP by scintillation counting method relative to control
Homo sapiens = species on record: Homo sapiens; test: Inhibition of recombinant human full length PI3K p110alpha/p65alpha (1 to 571 residues) at 1 uM using phosphatidylinositol 4,5-bisphosphate as substrate incubated for 40 mins in presence of [gamma-33P]-ATP by scintillation counting method relative to control
[8] = target: Tyrosine-protein kinase Lck (Homo sapiens) (UniProt P06239); test: Inhibition of recombinant human full length LCK at 1 uM using KVEKIGEGTYGVVYK as substrate incubated for 40 mins in presence of [gamma-33P]-ATP by scintillation counting method relative to control
Tyrosine-protein kinase Lck (Homo sapiens), sequence (P06239 2-509 limits assumed): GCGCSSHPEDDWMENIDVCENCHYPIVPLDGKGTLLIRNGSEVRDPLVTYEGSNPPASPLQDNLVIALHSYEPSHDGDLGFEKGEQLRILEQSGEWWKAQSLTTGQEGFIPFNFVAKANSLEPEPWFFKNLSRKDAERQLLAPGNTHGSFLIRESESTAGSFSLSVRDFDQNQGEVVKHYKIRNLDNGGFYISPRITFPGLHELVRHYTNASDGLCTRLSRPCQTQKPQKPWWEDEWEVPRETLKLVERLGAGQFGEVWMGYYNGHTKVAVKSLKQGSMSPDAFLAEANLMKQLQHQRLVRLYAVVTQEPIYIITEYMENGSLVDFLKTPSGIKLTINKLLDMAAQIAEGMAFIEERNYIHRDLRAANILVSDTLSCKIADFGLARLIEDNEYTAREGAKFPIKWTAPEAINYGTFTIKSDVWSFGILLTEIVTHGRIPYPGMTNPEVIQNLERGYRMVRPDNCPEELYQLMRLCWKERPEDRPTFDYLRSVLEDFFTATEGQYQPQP

[9] = target: Dual specificity mitogen-activated protein kinase kinase 6 (Homo sapiens) (UniProt P52564); test: Inhibition of recombinant human MKK6 (4 to end residues) at 1 uM using unactive SAPK2a as substrate incubated for 40 mins in presence of [gamma-33P]-ATP by scintillation counting method relative to control
Dual specificity mitogen-activated protein kinase kinase 6 (Homo sapiens), sequence (P52564 whole entry): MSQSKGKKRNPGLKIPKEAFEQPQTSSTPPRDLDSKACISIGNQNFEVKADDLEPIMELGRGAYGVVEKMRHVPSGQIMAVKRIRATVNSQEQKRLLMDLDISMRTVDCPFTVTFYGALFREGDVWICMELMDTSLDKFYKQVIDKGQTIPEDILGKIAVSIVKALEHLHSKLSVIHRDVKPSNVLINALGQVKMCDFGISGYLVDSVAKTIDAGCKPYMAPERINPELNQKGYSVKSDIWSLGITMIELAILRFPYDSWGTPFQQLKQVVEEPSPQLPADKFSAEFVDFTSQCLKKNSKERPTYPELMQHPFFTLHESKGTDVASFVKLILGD

[10] = target: Calcium/calmodulin-dependent protein kinase type IV (Homo sapiens) (UniProt Q16566); test: Inhibition of recombinant full length human CAMK4 at 1 uM using calmodulin as substrate incubated for 40 mins in presence of [gamma-33P]-ATP by scintillation counting method relative to control
Procedure, shortened: (§2)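 Kinase panel profiling at 1 μM performed by Eurofins KinaseProfiler; percent inhibition reported as mean of two independent experiments.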

[11] = target: Mitogen-activated protein kinase kinase kinase 2 (Homo sapiens) (UniProt Q9Y2U5); test: Inhibition of recombinant human full length MEKK2 at 1 uM using myelin basic protein as substrate incubated for 40 mins in presence of [gamma-33P]-ATP by scintillation counting method relative to control
Mitogen-activated protein kinase kinase kinase 2 (Homo sapiens), sequence (Q9Y2U5 whole entry): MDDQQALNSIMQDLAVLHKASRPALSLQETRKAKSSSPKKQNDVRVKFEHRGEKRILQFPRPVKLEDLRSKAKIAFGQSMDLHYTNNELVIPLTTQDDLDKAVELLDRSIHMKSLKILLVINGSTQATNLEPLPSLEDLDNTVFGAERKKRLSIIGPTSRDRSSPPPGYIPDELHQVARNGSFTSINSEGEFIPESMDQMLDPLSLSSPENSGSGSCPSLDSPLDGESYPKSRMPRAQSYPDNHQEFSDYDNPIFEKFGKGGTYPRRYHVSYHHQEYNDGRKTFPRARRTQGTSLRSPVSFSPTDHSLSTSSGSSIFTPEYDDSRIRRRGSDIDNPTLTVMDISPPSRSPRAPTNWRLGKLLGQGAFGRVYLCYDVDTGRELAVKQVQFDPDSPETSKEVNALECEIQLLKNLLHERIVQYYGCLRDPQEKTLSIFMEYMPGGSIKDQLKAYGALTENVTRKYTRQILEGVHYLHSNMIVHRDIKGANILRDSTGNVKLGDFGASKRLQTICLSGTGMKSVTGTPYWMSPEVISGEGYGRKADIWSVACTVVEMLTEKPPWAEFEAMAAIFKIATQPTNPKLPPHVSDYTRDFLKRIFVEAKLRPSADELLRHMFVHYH

[12] = target: Serine/threonine-protein kinase SBK1 (Homo sapiens) (UniProt Q52WX2); test: Inhibition of recombinant human full length SBK1 at 1 uM using KKLRRTLSVA as substrate incubated for 40 mins in presence of [gamma-33P]-ATP by scintillation counting method relative to control
Serine/threonine-protein kinase SBK1 (Homo sapiens), sequence (Q52WX2 whole entry, the tested form may be a part): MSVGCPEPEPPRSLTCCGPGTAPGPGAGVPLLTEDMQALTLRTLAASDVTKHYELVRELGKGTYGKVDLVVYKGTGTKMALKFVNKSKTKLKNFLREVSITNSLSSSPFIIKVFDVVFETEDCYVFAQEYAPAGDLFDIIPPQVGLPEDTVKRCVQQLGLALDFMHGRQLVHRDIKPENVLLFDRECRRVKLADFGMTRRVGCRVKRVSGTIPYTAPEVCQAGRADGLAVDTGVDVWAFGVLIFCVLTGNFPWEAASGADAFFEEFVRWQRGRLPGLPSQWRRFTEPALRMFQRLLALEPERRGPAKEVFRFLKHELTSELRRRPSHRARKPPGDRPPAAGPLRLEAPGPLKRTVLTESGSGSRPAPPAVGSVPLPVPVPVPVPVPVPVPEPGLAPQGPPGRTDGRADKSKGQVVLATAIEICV

[13] = target: Fibroblast growth factor receptor 2 (Homo sapiens) (UniProt P21802); test: Inhibition of recombinant human FGFR2 (456 to 770 residues) at 1 uM using poly(Glu, Tyr) 4:1 as substrate incubated for 40 mins in presence of [gamma-33P]-ATP by scintillation counting method relative to control
Fibroblast growth factor receptor 2 (Homo sapiens), sequence (P21802 22-821 limits assumed): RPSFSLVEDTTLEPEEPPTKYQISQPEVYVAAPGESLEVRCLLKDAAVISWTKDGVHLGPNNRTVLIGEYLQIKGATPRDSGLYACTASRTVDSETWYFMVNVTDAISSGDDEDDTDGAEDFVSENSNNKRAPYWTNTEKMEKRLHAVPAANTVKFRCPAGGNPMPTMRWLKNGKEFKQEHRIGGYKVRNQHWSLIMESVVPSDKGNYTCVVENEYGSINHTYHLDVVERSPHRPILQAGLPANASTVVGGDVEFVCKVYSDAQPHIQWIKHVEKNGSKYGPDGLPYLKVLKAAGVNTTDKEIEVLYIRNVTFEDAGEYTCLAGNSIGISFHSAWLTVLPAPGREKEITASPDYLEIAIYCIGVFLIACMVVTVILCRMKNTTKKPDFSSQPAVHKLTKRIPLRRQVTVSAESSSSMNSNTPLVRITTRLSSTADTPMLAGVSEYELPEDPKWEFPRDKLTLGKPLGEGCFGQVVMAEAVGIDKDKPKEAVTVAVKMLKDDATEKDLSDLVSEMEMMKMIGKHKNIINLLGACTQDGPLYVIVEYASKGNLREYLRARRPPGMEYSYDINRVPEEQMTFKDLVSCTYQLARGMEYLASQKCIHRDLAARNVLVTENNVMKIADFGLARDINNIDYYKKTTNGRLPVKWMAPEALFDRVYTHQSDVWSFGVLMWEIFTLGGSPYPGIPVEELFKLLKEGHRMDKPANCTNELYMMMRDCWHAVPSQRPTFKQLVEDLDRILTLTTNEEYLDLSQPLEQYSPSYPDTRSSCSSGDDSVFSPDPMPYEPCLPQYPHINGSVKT

[14] = target: Serine/threonine-protein kinase PAK 1 (Homo sapiens) (UniProt Q13153); test: Inhibition of recombinant human PAK1 (150 to end residues) at 1 uM using RRRLSFAEPG as substrate incubated for 40 mins in presence of [gamma-33P]-ATP by scintillation counting method relative to control
Serine/threonine-protein kinase PAK 1 (Homo sapiens), sequence (Q13153 whole entry): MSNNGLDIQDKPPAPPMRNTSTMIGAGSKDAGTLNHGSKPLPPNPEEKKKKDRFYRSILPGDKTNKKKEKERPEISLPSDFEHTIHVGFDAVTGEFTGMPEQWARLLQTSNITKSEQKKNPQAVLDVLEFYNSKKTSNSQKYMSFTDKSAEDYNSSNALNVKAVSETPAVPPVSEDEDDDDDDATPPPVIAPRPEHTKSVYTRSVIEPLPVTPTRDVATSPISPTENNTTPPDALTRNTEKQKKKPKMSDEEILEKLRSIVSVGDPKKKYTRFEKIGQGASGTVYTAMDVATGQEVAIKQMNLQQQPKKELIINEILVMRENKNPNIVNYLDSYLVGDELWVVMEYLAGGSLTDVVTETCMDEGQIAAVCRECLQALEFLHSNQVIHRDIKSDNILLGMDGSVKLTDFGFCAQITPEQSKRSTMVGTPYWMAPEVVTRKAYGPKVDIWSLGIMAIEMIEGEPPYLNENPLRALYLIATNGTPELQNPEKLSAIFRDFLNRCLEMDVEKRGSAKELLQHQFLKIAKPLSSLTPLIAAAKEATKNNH

[15] = target: Serine/threonine-protein kinase A-Raf (Homo sapiens) (UniProt P10398); test: Inhibition of recombinant human A-Raf (273 to end residues) at 1 uM using myelin as substrate incubated for 40 mins in presence of [gamma-33P]-ATP by scintillation counting method relative to control; procedure, shortened: as §2
Serine/threonine-protein kinase A-Raf (Homo sapiens), sequence (P10398 whole entry): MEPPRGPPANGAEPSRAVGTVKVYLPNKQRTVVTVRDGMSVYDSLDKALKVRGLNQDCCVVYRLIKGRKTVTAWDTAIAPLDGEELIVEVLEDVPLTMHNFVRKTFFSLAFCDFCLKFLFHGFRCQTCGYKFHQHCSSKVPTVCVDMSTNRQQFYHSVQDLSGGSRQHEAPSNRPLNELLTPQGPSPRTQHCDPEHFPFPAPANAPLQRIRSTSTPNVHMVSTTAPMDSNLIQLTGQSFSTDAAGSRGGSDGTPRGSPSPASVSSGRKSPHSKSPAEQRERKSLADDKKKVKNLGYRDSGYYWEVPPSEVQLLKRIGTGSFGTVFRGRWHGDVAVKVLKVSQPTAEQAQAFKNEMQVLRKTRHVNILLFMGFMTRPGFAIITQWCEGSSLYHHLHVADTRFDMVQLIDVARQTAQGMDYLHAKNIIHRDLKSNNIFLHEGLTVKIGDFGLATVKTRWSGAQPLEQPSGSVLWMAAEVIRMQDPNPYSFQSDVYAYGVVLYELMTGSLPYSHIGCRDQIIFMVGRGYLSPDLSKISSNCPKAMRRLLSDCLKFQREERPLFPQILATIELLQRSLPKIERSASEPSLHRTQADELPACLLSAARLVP

[16] = target: Angiopoietin-1 receptor (Homo sapiens) (UniProt Q02763); test: Inhibition of recombinant human TIE2 (771 to end residues) at 1 uM using EFPIYDFLPAKKK as substrate incubated for 40 mins in presence of [gamma-33P]-ATP by scintillation counting method relative to control
Mus musculus = test: Antiangiogenic activity in Matrigel plug angiogenic BALB/c mouse assessed as reduction in blood vessel formation at 10 to 20 mg/kg, sc measured after 10 days by Matrigel plug assay; format: functional, organism-based
Procedure, shortened: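 Balb/c mice, 5 weeks old, were injected subcutaneously with 750 µL of a 2:1 mix of growth factor-reduced Matrigel and compound (10 or 20 mg/kg) or vehicle. Plugs were harvested after 10 days and the subcutaneous vessels photographed.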

[17] = target: Mitogen-activated protein kinase kinase kinase 20 (Homo sapiens) (UniProt Q9NYL2); test: Inhibition of recombinant human full length ZAK at 1 uM using MBP as substrate incubated for 40 mins in presence of [gamma-33P]-ATP by scintillation counting method relative to control
[18] = target: Aurora kinase A (Homo sapiens) (UniProt O14965); test: Inhibition of recombinant full length human Aurora A at 1 uM using LRRASLG as substrate incubated for 40 mins in presence of [gamma-33P]-ATP by scintillation counting method relative to control; procedure, shortened: as §2
Aurora kinase A (Homo sapiens), sequence (O14965 whole entry): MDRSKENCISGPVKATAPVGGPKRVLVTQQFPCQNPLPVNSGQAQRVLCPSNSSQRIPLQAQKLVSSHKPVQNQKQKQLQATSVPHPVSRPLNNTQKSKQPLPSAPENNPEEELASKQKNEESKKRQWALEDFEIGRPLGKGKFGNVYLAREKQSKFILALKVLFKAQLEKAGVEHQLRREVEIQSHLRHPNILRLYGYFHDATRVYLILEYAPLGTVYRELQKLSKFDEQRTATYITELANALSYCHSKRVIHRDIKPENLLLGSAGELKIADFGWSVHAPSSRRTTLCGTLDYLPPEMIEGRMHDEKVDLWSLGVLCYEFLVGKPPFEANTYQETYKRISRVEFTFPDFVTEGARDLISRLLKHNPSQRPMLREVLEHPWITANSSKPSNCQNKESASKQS

[19] = Volume of distribution in Sprague-Dawley rat at 10 mg/kg, po by HPLC-MS analysis; format: ADME, organism-based; details: in vivo

With `COc1cc2nccc(Oc3ccc(NC(=O)C4(C(=O)Nc5ccc(F)cc5)CC4)cc3)c2cc1OC` [CABOZANTINIB] the Activity (T47D [1]) was “Active” and the Activity (SiHa) was “Active”.
For `Cc1ccc(NC(=O)C2(C(=O)Nc3ccc(Nc4ncc(F)c(-c5cc(F)c6nc(C)n(C(C)C)c6c5)n4)cc3)CC2)cc1`, the inhibition [2] was 73%, the inhibition [3] was 97% and the pIC50 [4] was 6.61. For the same compound, the Activity (T47D [5]) was “Dose-dependent effect”, the inhibition [6] was 11% and the inhibition [7] was 47%. For the same compound, the inhibition (Homo sapiens) was 6%, the inhibition [8] was 49% and the inhibition [9] was 16%. The inhibition [10] was 6%, the inhibition [11] was 79% and the inhibition [12] was 13%. The inhibition [13] was 4%, the inhibition [14] was 52% and the inhibition [15] was 19%. For the same compound, the inhibition [16] was 23%, the inhibition (Mus musculus) was “Active” and the inhibition [17] was 14%. The inhibition [18] was 79% and the Vd [19] was 6 L/kg.
